Positions of bridges follow the written chain, without caps; N, C: chain ends. Non-standard residues stand in square brackets, D forms with d. Residues, ends and D or L forms follow the SMILES beside them. Nva = CCC[C@H](N)C(=O)O
Key:
[1] = biological target: Atrial natriuretic peptide receptor (Homo sapiens) (UniProt P20594+P16066+P17342); assay: Selectivity factor, ratio of NVR and VR relative binding potency; type: protein assay; details: Oryctolagus cuniculus
Oryctolagus cuniculus = species: Oryctolagus cuniculus; assay: Binding affinity for vasorelaxant receptor by competitive displacement of [125I]-AP(103-126) from rabbit lung membranes; type: tissue-based; details: Membrane
[2] = Apparent binding constant for vasorelaxant subclass of receptors; set-up: species or system Oryctolagus cuniculus
Procedure, shortened: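 Competitive binding assay on rabbit lung membranes, using atrial peptide analogues.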

[3] = biological target: T1, Atrial natriuretic peptide receptor 3 (Homo sapiens) (UniProt P17342); assay: Binding affinity for non-vasorelaxant receptor by competitive displacement of [125I]-AP(103-126) from rabbit lung membranes; type: tissue-based; details: Oryctolagus cuniculus, Membrane, target entry is the homologue from another species
T1 sequence (whole entry): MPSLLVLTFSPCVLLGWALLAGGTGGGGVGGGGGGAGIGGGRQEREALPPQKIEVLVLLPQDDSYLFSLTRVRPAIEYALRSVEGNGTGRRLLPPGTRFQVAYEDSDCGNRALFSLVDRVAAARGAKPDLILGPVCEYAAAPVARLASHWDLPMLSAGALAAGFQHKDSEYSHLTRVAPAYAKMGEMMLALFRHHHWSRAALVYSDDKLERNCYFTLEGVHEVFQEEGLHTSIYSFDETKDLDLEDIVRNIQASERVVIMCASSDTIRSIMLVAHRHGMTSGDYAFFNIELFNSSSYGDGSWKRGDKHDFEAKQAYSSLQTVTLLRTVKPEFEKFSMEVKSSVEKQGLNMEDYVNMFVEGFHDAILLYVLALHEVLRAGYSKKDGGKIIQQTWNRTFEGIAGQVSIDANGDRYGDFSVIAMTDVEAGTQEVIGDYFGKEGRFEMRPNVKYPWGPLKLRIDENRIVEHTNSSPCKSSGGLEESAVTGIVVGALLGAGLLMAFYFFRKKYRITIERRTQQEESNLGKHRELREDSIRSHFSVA

Row | Ratio [1] | Relative potency (Oryctolagus cuniculus) | Ki [2] [nM] | Relative potency [3] | Structure (SMILES)
1 | 118 | 0.011 | 7.4 | 1.3 | CC[C@H](C)[C@@H]1NC(=O)[C@H](CCCN=C(N)N)NC(=O)[C@H](CC(=O)O)NC(=O)[C@H]([C@@H](C)CC)NC(=O)[C@H](CCCN=C(N)N)NC(=O)[C@@H](NC(=O)CNC(=O)[C@H](Cc2ccccc2)NC(=O)CNC(=O)[C@H](CO)NC(=O)[C@@H](N)CO)CSSC[C@@H](C(=O)NCC(=O)N[C@@H](CC(C)C)C(=O)NCC(=O)NCC(=O)N[C@@H](CC(N)=O)C(=O)N[C@@H](CO)C(=O)N[C@@H](Cc2ccccc2)C(=O)N[C@@H](CCCN=C(N)N)C(N)=O)NC(=O)[C@H](CCC(N)=O)NC(=O)[C@H](C)NC(=O)CNC1=O (H-SSGFGCRIDRIGAQCGLGGNSFR-NH2; disulfide 6-15)
2 | 286 | 0.00091 | – | 0.26 | CCC[C@H](NC(=O)CNC(=O)[C@H](CC(C)C)NC(=O)CNC(=O)[C@@H]1CSSC[C@H](NC(=O)CNC(=O)[C@H](Cc2ccccc2)NC(=O)[C@H](CCC)NC(=O)[C@H](CO)NC(=O)[C@@H](N)CO)C(=O)N[C@@H](CCCN=C(N)N)C(=O)N[C@@H]([C@@H](C)CC)C(=O)N[C@@H](CC(=O)O)C(=O)N[C@@H](CCCN=C(N)N)C(=O)N[C@@H]([C@@H](C)CC)C(=O)NCC(=O)N[C@@H](C)C(=O)N[C@@H](CCC(N)=O)C(=O)N1)C(=O)N[C@@H](CC(N)=O)C(=O)N[C@@H](CO)C(=O)N[C@@H](Cc1ccccc1)C(=O)N[C@@H](CCCN=C(N)N)C(N)=O (H-SS[Nva]FGCRIDRIGAQCGLG[Nva]NSFR-NH2; disulfide 6-15)

Source: ChEMBL document CHEMBL1124687, “Analogues of atriopeptin(103-125)amide having high binding selectivity” (J Med Chem, 1989)
